DNMT1 block: human DNMT1 methyltransferase inhibitors, primary screen, biochemical, molecular beacon, fluorescence, HinP1I cleavage, uHTS | DNA (cytosine-5)-methyltransferase 1 (Homo sapiens), P26358 | inhibition (reported as % activation of signal), % at 10 µM | 360,000 tested, 0.83% active | AID 588458, 2011; in the data active = inhibition above about 50%
LMPTP inh: LMPTP phosphatase inhibitors, primary screen, biochemical, fluorescence intensity, uHTS; recombinant LMPTP-A, OMFP fluorogenic substrate; inhibition, % at 20 µM; 360,000 tested, 0.22% active;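 active = compounds that cut the enzyme signal by at least half of the control window in the single-dose screen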;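 note: plate controls were DMSO wells with enzyme plus substrate for no effect and substrate without enzyme for full effect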
Target sequence (P24666 whole entry, looked up): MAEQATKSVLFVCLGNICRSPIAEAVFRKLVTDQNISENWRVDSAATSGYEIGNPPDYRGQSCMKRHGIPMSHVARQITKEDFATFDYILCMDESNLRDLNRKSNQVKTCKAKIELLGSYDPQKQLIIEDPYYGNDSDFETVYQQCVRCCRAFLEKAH
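Test system: LMPTP-A phosphatase enzyme; input: 0.625 nM LMPTP-A final; reagent: OMFP substrate, 400 µM final; compound dosing: 20 µM single dose, 3% DMSO; incubation: 50 min dark incubation at room temperature; measured by: endpoint fluorescence intensity from OMFP dephosphorylation; measure: % inhibition relative to no-enzyme and uninhibited control wells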
NadD inh: inhibitors of S. aureus NadD, primary screen, biochemical, colorimetric, uHTS | purified NadD enzyme, colorimetric absorbance read-out | inhibition, % at 20 µM | 360,000 tested, 0.78% active; in the data active = inhibition above about 26%
Scp1 inh: Scp-1 phosphatase inhibitors, primary screen, biochemical, colorimetric, uHTS; Recombinant Scp1, phosphopeptide, malachite green phosphate absorbance; AID 493091, 2011; 340,000 tested, 0.88% active; inhibition, % at 20 µM; Carboxy-terminal domain RNA polymerase II polypeptide A small phosphatase 1 (Homo …;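 active = inhibition above about 50% at 20 µM, limit read from the data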;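 note: plate controls were DMSO wells with enzyme for no effect and wells lacking enzyme for full effect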
Target sequence (Q9GZU7 76-261 limits assumed): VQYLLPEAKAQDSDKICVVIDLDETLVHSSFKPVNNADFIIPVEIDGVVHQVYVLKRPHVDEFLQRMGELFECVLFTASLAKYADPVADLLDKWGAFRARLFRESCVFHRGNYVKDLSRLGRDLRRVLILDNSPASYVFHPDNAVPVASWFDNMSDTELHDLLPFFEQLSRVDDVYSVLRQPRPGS
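assay system = SCP-1 phosphatase catalytic domain, residues 76-261 | buffer or medium = 50 mM Tris acetate pH 5.5, 0.005% Tween-20, 10 mM MgCl2 | incubation = enzyme reaction 45 min at room temperature, colour 5 min, stabilisation 30 min | signal = Phosphate-binding colour reagent, absorbance read at 630 nm | measure = % inhibition at 20 µM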
STEP block: STEP phosphatase inhibitors, primary screen, biochemical, fluorescence intensity, uHTS. Tyrosine-protein phosphatase non-receptor type 5 (Homo sapiens), P54829. recombinant STEP, OMFP fluorogenic substrate. inhibition, % at 20 µM. 360,000 tested, 0.25% active. AID 588621, 2011;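 active = inhibition at 20 µM, scaled per plate between control wells, above about 37%, limit read from the data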;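 note: 0% = DMSO with enzyme and substrate and 100% = substrate only without enzyme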
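material = STEP tyrosine phosphatase | reagent = fluorogenic phosphatase substrate OMFP at 25 µM final | doses = single compound dose of 20 µM, 1% DMSO final | schedule = 20 min reaction, room temperature, in the dark | measured by = fluorescence, 480/540 nm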
SUMO1 PPI mod: modulators of SUMO1 protein-protein interactions, primary screen, biochemical, uHTS; 360,000 tested, 0.33% active; Small ubiquitin-related modifier 1 (Homo sapiens), P63165; SUMO1 binding to a labelled peptide, TR-FRET, 1 h; AID 602429, 2012; inhibition, % at 20 µM; in the data active = inhibition above about 37%
Target sequence (P63165 whole entry, looked up): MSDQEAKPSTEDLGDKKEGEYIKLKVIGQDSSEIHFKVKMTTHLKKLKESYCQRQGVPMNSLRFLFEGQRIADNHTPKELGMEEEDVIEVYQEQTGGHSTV
Scp-1 conf: Scp-1 phosphatase inhibitors, retest, confirmation, biochemical, colorimetric, single concentration | shares compounds with Scp1 inh | recombinant SCP-1 catalytic domain, phosphate release, malachite green absorbance | inhibition, % at 20 µM | 2,500 tested, 61% active;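 note: plate controls were DMSO with enzyme for no effect and buffer wells lacking enzyme for full effect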
MG interference: colorimetric readout interference by compounds, confirmation, artefact control for Scp-1 inhibitor project, biochemical, single concentration. shares compounds with Scp1 inh. Colorimetric interference counterscreen, malachite green absorbance 630 nm. apparent inhibition (interference), % at 20 µM. 2,500 tested, under 10 active;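 note: compounds added after enzyme reaction finished so only phosphate colour detection is probed; plate controls were DMSO wells with completed Scp-1 reaction for no effect and substrate wells lacking enzyme for full effect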
Scp-1 Tm shift: Scp-1 binding by thermal shift, confirmation, orthogonal assay for Scp-1 inhibitor project, biophysical, differential scanning fluorimetry. shares compounds with Scp1 inh. Recombinant SCP1, Sypro Orange thermal shift Tm. thermal shift relative to vanadate control, % at 40 µM. 1,500 tested, 25% active. AID 540329, 2011;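 active = substances whose mean melting-temperature shift, as a percentage of the reference inhibitor's shift, reaches about 5.3%, limit read from the data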;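 note: 0% = Tm of DMSO wells and 100% = Tm with sodium orthovanadate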
Active calls of the source: *; · = not tested or not shown. The list is not random: actives were taken first. Their share in the collection is about 2.4%.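 Rule for the calls, unless noted: active = inhibition of at least 30% at 20 µM; inactive = the rest.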

SMILES	DNMT1 block	LMPTP inh	NadD inh	Scp1 inh	STEP block	SUMO1 PPI mod	Scp-1 conf	MG interference	others
C/C(=N\Nc1ccc(C(F)(F)F)cn1)c1ccc(S(=O)(=O)NCc2ccco2)cc1	3	-1	3	59*	0	-2	-3	-7
COc1ccc(S(=O)(=O)N(C)C[C@H]2Oc3c(NC(=O)Nc4c(C)noc4C)cccc3C(=O)N([C@@H](C)CO)C[C@H]2C)cc1	-3	-2	-1	56*	0	0	1	-16
CCCN(CCC)CCNC(=O)c1cc2c(=O)n(C)c3ccccc3c2n1C	3	2	6	90*	1	5	-8	-8
Cc1ccc(OCC(=O)NNC(=S)NC(=O)C(C)(C)C)c(Br)c1	4	0	-2	1	-1	6	·	·
COc1ccccc1CNC(=O)CCNS(=O)(=O)/C=C/c1ccc(C)cc1	0	1	-4	-13	-2	-1	·	·
Cc1ccccc1NC(=O)CN1C(=O)N/C(=C\c2ccccc2OCc2ccc(C(=O)O)cc2)C1=O	29	36	13	103*	3	-13	83*	-13	Scp-1 Tm shift=-487
COc1ccc(-c2noc(CN3CCN(c4ccccc4)CC3)n2)cc1	-3	1	-3	68*	-3	1	-15	-12
O=c1[nH][nH]c(=S)n1C1CCCCC1	·	·	·	72*	·	·	·	·
CC(C)(C)NC(=O)NC(=O)CN1CCN(C(c2ccccc2)c2ccccc2)CC1	0	2	5	2	1	0	·	·
COc1ccc(S(=O)(=O)N2CCN(C(=O)N3CCOCC3)C2C)cc1 (stereo not given)	1	0	-2	12	-1	6	·	·
CN1CCN(c2ccc(S(=O)(=O)N3CCOCC3)cc2)CC1	0	-2	-3	-2	-1	4	·	·
CCC1CCCCN1S(=O)(=O)c1ccc2[nH]c(=O)ccc2c1 (stereo not given)	11	12	0	58*	1	2	49*	0	Scp-1 Tm shift=3
CC1OC(Oc2ccc3ccc(=O)oc3c2-c2c(O)ccc3cc(Oc4ccc5ccc(=O)oc5c4)c(=O)oc23)C(O)C(O)C1O (stereo not given)	-1	0	5	1	-3	-17	·	·
CC(=O)Oc1ccc(/C=C(\NC(=O)c2ccco2)C(=O)NCc2ccccc2)cc1	-1	0	-3	54*	-1	-6	-6	-6
O=C(CSc1nc(-c2ccccc2)nc2ccc(F)cc12)Nc1ccc(C(=O)O)cc1	0	62*	11	61*	11	-7	53*	-19	Scp-1 Tm shift=-1
CCOc1ccc(-c2cc(CCCC(=O)Nc3cccc(OC)c3)no2)cc1	-10	1	-4	2	0	-2	·	·
O=c1c2sccc2n(Cc2cccc(F)c2)c(=O)n1-c1ccc(F)cc1	3	0	-3	4	4	1	·	·
CCOc1c(OC(C)=O)ccc(/C=C2\N=C(SCC)SC2=O)c1[N+](=O)[O-]	-16	0	5	-14	2	-35	·	·
Cc1cc(C)cc(NC(=O)C2CCCN2/C=C/C(=O)C(F)(F)F)c1 (stereo not given)	4	-1	-1	-6	-6	20	·	·
O=C(CCc1nnc2ccc(NCc3ccco3)nn12)Nc1ccccn1	13	-1	3	59*	3	14	52*	-15	Scp-1 Tm shift=1
O=C(CSc1ccc2nnc(-c3ccc(Cl)cc3)n2n1)N1CCc2ccccc21	10	0	-1	0	2	-3	·	·
O=C(Nc1ccc2oc(-c3ccncc3)nc2c1)c1ccc2c(c1)OCCO2	4	34	0	100*	15	34	-11	-14
O=C(N/N=C/c1ccc(OCCCF)cc1)c1ccc(C(F)(F)F)cc1	28	30	-5	93*	25	2	64*	-19	Scp-1 Tm shift=-13
CC(C)(C)OC(=O)N1CCN(C(=O)c2cccnc2Cl)CC1	4	0	6	-19	1	2	·	·
C#Cc1ccc([C@H]2C=C(C(=O)O)O[C@@H](OCc3ccc(CO)cc3)C2)cc1	24	0	-5	50*	5	-6	48*	-16	Scp-1 Tm shift=-2
COc1ccc(N2CCN(C(=O)CN3CCN(c4nc(-c5ccc(F)cc5)cs4)CC3)CC2)cc1	-9	1	-11	-5	3	0	·	·
CCCc1cc(=O)[nH]c(SCC(=O)Nc2ccc(N3CCCCC3)cc2)n1	-3	0	6	-1	-2	7	·	·
Cc1ccc(-c2cc(C(=O)N/N=C/c3ccccc3)n[nH]2)o1	1	0	4	-10	-1	-1	·	·
COC(=O)C1=C(C)N(c2ccc(C)c(C)c2)/C(=C/c2ccco2)C1=O	28	3	4	59*	2	-14	20	-9

Assay outcomes: PubChem BioAssay, Sanford-Burnham Center for Chemical Genomics
